Columns and labels:
Assay type in all cases: functional
Plutella xylostella [1] = assay: Insecticidal activity against Plutella xylostella (diamondback moth) grown on compound pre-treated fresh cabbage leaves assessed as insect mortality at 5 mg/kg measured 3 days post compound treatment by leaf-dip method; conditions: for mortality at 5 mg/kg: Plutella xylostella; for mortality: 5 mg/kg
Summary of the method: (§1)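 Leaf-dip stomach-toxicity assay on laboratory-reared diamondback moth. Test solutions came from a 200 mg L^-1 stock in dimethylformamide, diluted with water containing TW-20. Control leaves were treated with water and dimethylformamide. Tests were held at 25±1 °C, percentage mortality was scored 3 days after treatment, and each treatment was run three times.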

Plutella xylostella [2] = assay: Insecticidal activity against Plutella xylostella (diamondback moth) grown on compound pre-treated fresh cabbage leaves assessed as insect mortality at 10 mg/kg measured 3 days post compound treatment by leaf-dip method; conditions: for mortality at 10 mg/kg: Plutella xylostella; for mortality: 10 mg/kg; summary of the method: as §1
Plutella xylostella [3] = assay: Insecticidal activity against Plutella xylostella (diamondback moth) grown on compound pre-treated fresh cabbage leaves assessed as insect mortality at 25 mg/kg measured 3 days post compound treatment by leaf-dip method; conditions: for mortality at 25 mg/kg: Plutella xylostella; summary of the method: as §1
Plutella xylostella [4] = assay: Insecticidal activity against Plutella xylostella (diamondback moth) grown on compound pre-treated fresh cabbage leaves assessed as insect mortality at 50 mg/kg measured 3 days post compound treatment by leaf-dip method; summary of the method: as §1
Plutella xylostella [5] = assay: Insecticidal activity against Plutella xylostella (diamondback moth) grown on compound pre-treated fresh cabbage leaves assessed as insect mortality at 100 mg/kg measured 3 days post compound treatment by leaf-dip method; summary of the method: as §1
Plutella xylostella [6] = assay: Insecticidal activity against Plutella xylostella (diamondback moth) grown on compound pre-treated fresh cabbage leaves assessed as insect mortality at 200 mg/kg measured 3 days post compound treatment by leaf-dip method; summary of the method: as §1
Culex pipiens pallens [7] = assay: Insecticidal activity against Culex pipiens pallens (mosquito) assessed as insect mortality at 50 ug/kg measured 1 day post compound treatment; conditions: 24 h
Summary of the method: (§2)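 Fourth-instar Culex pipiens pallens larvae, 20 per test, were laboratory-reared and placed in 100 mL of test solution made by adding 1 mL of compound dilution to 99 mL of water. Tests were held at 25±1 °C, percentage mortality was scored 1 day after treatment, and each test was run three times.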

Culex pipiens pallens [8] = assay: Insecticidal activity against Culex pipiens pallens (mosquito) assessed as insect mortality at 100 ug/kg measured 1 day post compound treatment; conditions: for mortality at 0.1 mg/kg: Culex pipiens, 24 h; summary of the method: as §2
Aphis craccivora [9] = assay: Insecticidal activity against Aphis craccivora (cowpea aphid) infested tender soybean shoots exposed to 5 mg/kg test compound solution assessed as insect mortality measured 24 hr post compound treatment; conditions: for mortality at 5 mg/kg: Aphis craccivora, 24 h; for mortality: 5 mg/kg
Summary of the method: (§3)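 Soybean tender shoots carrying 60 aphids were dipped in test solutions. Solutions were made from a 200 mg L^-1 stock in dimethylformamide, diluted with water containing TW-20. Insects were laboratory-reared, tests were held at 25±1 °C, and mortality was scored.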

Aphis craccivora [10] = assay: Insecticidal activity against Aphis craccivora (cowpea aphid) infested tender soybean shoots exposed to 10 mg/kg test compound solution assessed as insect mortality measured 24 hr post compound treatment; conditions: for mortality at 10 mg/kg: Aphis craccivora, 24 h; summary of the method: as §3
Aphis craccivora [11] = assay: Insecticidal activity against Aphis craccivora (cowpea aphid) infested tender soybean shoots exposed to 25 mg/kg test compound solution assessed as insect mortality measured 24 hr post compound treatment; summary of the method: as §3
Aphis craccivora [12] = assay: Insecticidal activity against Aphis craccivora (cowpea aphid) infested tender soybean shoots exposed to 50 mg/kg test compound solution assessed as insect mortality measured 24 hr post compound treatment; summary of the method: as §3
Aphis craccivora [13] = assay: Insecticidal activity against Aphis craccivora (cowpea aphid) infested tender soybean shoots exposed to 100 mg/kg test compound solution assessed as insect mortality measured 24 hr post compound treatment; summary of the method: as §3
Aphis craccivora [14] = assay: Insecticidal activity against Aphis craccivora (cowpea aphid) infested tender soybean shoots exposed to 200 mg/kg test compound solution assessed as insect mortality measured 24 hr post compound treatment; summary of the method: as §3
Aphis craccivora [15] = assay: Insecticidal activity against Aphis craccivora (cowpea aphid) infested tender soybean shoots exposed to 2.5 mg/kg test compound solution assessed as insect mortality measured 24 hr post compound treatment; conditions: for mortality at 2.5 mg/kg: Aphis craccivora, 24 h; summary of the method: as §3
Plutella xylostella [16] = assay: Insecticidal activity against Plutella xylostella (diamondback moth) grown on compound pre-treated fresh cabbage leaves assessed as insect mortality at 2.5 mg/kg measured 3 days post compound treatment by leaf-dip method; summary of the method: as §1
Culex pipiens pallens [17] = assay: Insecticidal activity against Culex pipiens pallens (mosquito) assessed as insect mortality at 25 ug/kg measured 1 day post compound treatment; conditions: 24 h; summary of the method: as §2
Culex pipiens pallens [18] = assay: Insecticidal activity against Culex pipiens pallens (mosquito) assessed as insect mortality at 5 ug/kg measured 1 day post compound treatment; conditions: 24 h; summary of the method: as §2
Culex pipiens pallens [19] = assay: Insecticidal activity against Culex pipiens pallens (mosquito) assessed as insect mortality at 10 ug/kg measured 1 day post compound treatment; conditions: 24 h; summary of the method: as §2

SMILES	mortality at 5 mg/kg (Plutella xylostella [1]) [%]	mortality at 10 mg/kg (Plutella xylostella [2]) [%]	mortality at 25 mg/kg (Plutella xylostella [3]) [%]	mortality at 50 mg/kg (Plutella xylostella [4]) [%]	mortality at 100 mg/kg (Plutella xylostella [5]) [%]	mortality at 200 mg/kg (Plutella xylostella [6]) [%]	mortality at 0.05 mg/kg (Culex pipiens pallens [7]) [%]	mortality at 0.1 mg/kg (Culex pipiens pallens [8]) [%]	mortality at 5 mg/kg (Aphis craccivora [9]) [%]	mortality at 10 mg/kg (Aphis craccivora [10]) [%]	mortality at 25 mg/kg (Aphis craccivora [11]) [%]	mortality at 50 mg/kg (Aphis craccivora [12]) [%]	mortality at 100 mg/kg (Aphis craccivora [13]) [%]	mortality at 200 mg/kg (Aphis craccivora [14]) [%]	mortality at 2.5 mg/kg (Aphis craccivora [15]) [%]	mortality at 2.5 mg/kg (Plutella xylostella [16]) [%]	mortality at 0.025 mg/kg (Culex pipiens pallens [17]) [%]	mortality at 0.01 mg/kg (Culex pipiens pallens [19]) [%]	mortality (Culex pipiens pallens [8]) [%]	also measured
CC[S+]([O-])c1c(C#N)nn(-c2c(Cl)cc(C(F)(F)F)cc2Cl)c1NC(OCCCl)C(Cl)(Cl)Cl (configuration not stated)	0	32	46	100	100	100	0	100	0	48	100	100	100	100	–	–	–	–	–	–
CC[S+]([O-])c1c(C#N)nn(-c2c(Cl)cc(C(F)(F)F)cc2Cl)c1NC(OCCF)C(Cl)(Cl)Cl (configuration not stated)	0	30	46	91	100	100	20	100	73	100	100	100	100	100	43	–	–	–	–	–
CCOC(Nc1c([S+]([O-])CC)c(C#N)nn1-c1c(Cl)cc(C(F)(F)F)cc1Cl)C(Cl)(Cl)Cl (configuration not stated)	29	72	100	100	100	100	100	100	81	100	100	100	100	100	0	0	40	–	–	–
CC[S+]([O-])c1c(C#N)nn(-c2c(Cl)cc(C(F)(F)F)cc2Cl)c1NC(OC)C(Cl)(Cl)Cl (configuration not stated)	–	0	31	86	100	100	100	100	76	87	96	100	100	100	0	–	0	–	–	–
CCOC(Nc1c([S+](C)[O-])c(C#N)nn1-c1c(Cl)cc(C(F)(F)F)cc1Cl)C(Cl)(Cl)Cl (configuration not stated)	63	85	100	100	100	100	100	100	63	85	100	100	100	100	0	0	30	–	–	–
CCCOC(Nc1c(SCC)c(C#N)nn1-c1c(Cl)cc(C(F)(F)F)cc1Cl)C(Cl)(Cl)Cl (configuration not stated)	–	17	58	89	100	100	100	100	–	0	53	85	90	95	–	–	100	100	–	mortality at 0.005 mg/kg (Culex pipiens pallens [18]): 50%
CCOC(Nc1c(SCC)c(C#N)nn1-c1c(Cl)cc(C(F)(F)F)cc1Cl)C(Cl)(Cl)Cl (configuration not stated)	–	18	44	96	100	100	100	100	–	0	35	75	86	90	–	–	100	100	–	mortality at 0.005 mg/kg (Culex pipiens pallens [18]): 0%
CSc1c(C#N)nn(-c2c(Cl)cc(C(F)(F)F)cc2Cl)c1NC(OCCCl)C(Cl)(Cl)Cl (configuration not stated)	87	100	100	100	100	100	100	100	69	73	98	100	100	100	62	62	100	100	–	mortality at 0.005 mg/kg (Culex pipiens pallens [18]): 20%
CSc1c(C#N)nn(-c2c(Cl)cc(C(F)(F)F)cc2Cl)c1NC(OCCF)C(Cl)(Cl)Cl (configuration not stated)	81	89	100	100	100	100	100	100	28	62	74	100	100	100	0	34	100	40	–	–
C[S+]([O-])c1c(C#N)nn(-c2c(Cl)cc(C(F)(F)F)cc2Cl)c1NC(OCCF)C(Cl)(Cl)Cl (stereo in doubt; 7d-1)	–	–	–	–	–	–	–	–	–	–	–	–	–	–	–	–	–	–	20	mortality (Plutella xylostella [1]): 56%; mortality (Plutella xylostella [2]): 77%; mortality (Plutella xylostella [3]; 25 mg/kg): 92%; mortality (Aphis craccivora [15]; 2.5 mg/kg): 43%; mortality (Aphis craccivora [9]): 72%
C[S+]([O-])c1c(C#N)nn(-c2c(Cl)cc(C(F)(F)F)cc2Cl)c1NC(OCCF)C(Cl)(Cl)Cl (stereo in doubt; 7d-2)	54	76	89	100	100	100	–	–	70	100	100	100	100	100	46	0	–	–	50	–
C[S+]([O-])c1c(C#N)nn(-c2c(Cl)cc(C(F)(F)F)cc2Cl)c1NC(OCCCl)C(Cl)(Cl)Cl (stereo in doubt; 7e-1)	–	–	–	–	–	–	40	–	–	–	–	–	–	–	–	–	–	–	100	mortality (Plutella xylostella [1]): 60%; mortality (Plutella xylostella [2]): 81%; mortality (Aphis craccivora [9]): 61%; mortality (Aphis craccivora [10]; 10 mg/kg): 96%
C[S+]([O-])c1c(C#N)nn(-c2c(Cl)cc(C(F)(F)F)cc2Cl)c1NC(OCCCl)C(Cl)(Cl)Cl (stereo in doubt; 7e-2)	56	79	100	100	100	100	–	–	68	100	100	100	100	100	0	0	–	–	50	–
